ChEMBL document CHEMBL1148816, “Heterotricyclic himbacine analogs as potent, orally active thrombin receptor (protease activated receptor-1) antagonists” (J Med Chem, 2007)
Active and inactive are the calls of the source. No cut-off for these calls is given here.

Experiments:
[1] = Half life in cynomolgus monkey at 1 mg/kg, iv and 1.5 mg/kg, po; format: ADME, organism-based, Macaca fascicularis; conditions: in vivo
[2] = AUC (0 to 24 hrs) in cynomolgus monkey at 1 mg/kg, iv and 1.5 mg/kg, po; format: ADME, organism-based, Macaca fascicularis; conditions: plasma
[3] = Bioavailability in cynomolgus monkey at 1 mg/kg, iv and 1.5 mg/kg, po; format: ADME, organism-based, Macaca fascicularis; conditions: in vivo
[4] = tested on: Cynomolgus monkey; test: Inhibition of haTRAP-induced platelet aggregation in cynomolgus monkey at 1 mg/kg, po up to 6 hrs; format: functional, organism-based; set-up: dose 1 mg/kg; conditions: Macaca fascicularis
Outline: (§1)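 Cynomolgus monkeys dosed orally at 1 mg/kg and kept conscious in chairs; blood sampled hourly up to 6 h and again at 24 h; haTRAP added to the samples to trigger aggregation, measured by whole blood aggregometry.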

[5] = target: T1, Proteinase-activated receptor 1 (Homo sapiens, UniProt P25116); test: (§2) Displacement of [3H]haTRAP from PAR1 in human platelet membrane; format: cell membranes
T1 sequence (P25116 whole entry): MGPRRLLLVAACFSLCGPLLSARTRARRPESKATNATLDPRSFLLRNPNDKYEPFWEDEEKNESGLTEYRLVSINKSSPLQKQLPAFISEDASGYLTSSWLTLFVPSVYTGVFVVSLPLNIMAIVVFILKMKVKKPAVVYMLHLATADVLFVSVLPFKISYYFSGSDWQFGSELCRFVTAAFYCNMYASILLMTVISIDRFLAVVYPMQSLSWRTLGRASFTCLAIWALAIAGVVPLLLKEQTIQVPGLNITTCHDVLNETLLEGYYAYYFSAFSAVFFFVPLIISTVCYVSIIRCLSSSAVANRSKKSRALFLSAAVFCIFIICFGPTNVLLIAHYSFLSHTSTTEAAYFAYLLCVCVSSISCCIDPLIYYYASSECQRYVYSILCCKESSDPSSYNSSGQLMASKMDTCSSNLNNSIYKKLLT
Outline: (§3)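 Membranes from human platelets as the PAR-1 source, with tritiated high-affinity thrombin receptor activating peptide ([3H]haTRAP) as radioligand; IC50 reported ± SEM, n = 2.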

[6] = Tmax in cynomolgus monkey at 1 mg/kg, iv and 1.5 mg/kg, po; format: ADME, organism-based, Macaca fascicularis; conditions: in vivo
[7] = tested on: Cynomolgus monkey; test: Inhibition of haTRAP-induced platelet aggregation in cynomolgus monkey at 1 mg/kg, po after 24 hrs; format: functional; conditions: Macaca fascicularis; outline: as §1
[8] = AUC (0 to 6 hrs) in rat at 10 mg/kg, po; format: ADME, organism-based; set-up: time < 6 hr, dose 10 mg/kg, route oral; conditions: plasma
Outline: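 Rats given a single 10 mg/kg oral dose in 0.4% methylcellulose; plasma levels followed for 6 h and exposure reported as AUC from 0 to 6 h in ng·hr/mL.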

[9] = Cmax in cynomolgus monkey at 1 mg/kg, iv and 1.5 mg/kg, po; format: ADME, organism-based, Macaca fascicularis; conditions: in vivo
[10] = target: T2, Proteinase-activated receptor 1 (Homo sapiens) (UniProt P25116); test: as §2; format: cell membranes; outline: as §3
T2 sequence (whole entry): T1 sequence (P25116 whole entry)

[11] = Cmax in po dosed cynomolgus monkey; format: ADME, organism-based, Macaca fascicularis; set-up: route oral; conditions: in vivo
[12] = species: Mus musculus; test: Effect on liver to body weight ratio in mouse; format: functional, organism-based
Outline: (§4)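 Mouse P450 enzyme induction model run for 8 days at doses up to 100 mg/kg; end points were liver weight, liver-to-body weight ratio and spectral CYP450.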

[13] = Tmax in cynomolgus monkey; format: ADME, organism-based, Macaca fascicularis; conditions: in vivo
[14] = Half life in iv dosed cynomolgus monkey; format: ADME, organism-based, Macaca fascicularis; conditions: in vivo
[15] = species: Mus musculus; test: Effect on liver weight in mouse; format: functional, organism-based; outline: as §4
[16] = tested on: Cynomolgus monkey; test: Ex vivo inhibition of haTRAP-induced platelet aggregation in cynomolgus monkey at 3 mg/kg, po after 6 hrs; format: functional; conditions: Macaca fascicularis
Outline: (§5)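 Conscious, chaired cynomolgus monkeys dosed orally at 3 mg/kg in 20% PEG-HPBCD; blood drawn at 1 h intervals to 6 h, then at 24 h; haTRAP added ex vivo as agonist; aggregation read in a whole blood aggregometer, reported as percent reduction.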

[17] = tested on: Cynomolgus monkey; test: Ex vivo inhibition of haTRAP-induced platelet aggregation in cynomolgus monkey at 3 mg/kg, po 24 hrs; format: functional; conditions: Macaca fascicularis; outline: as §5
[18] = Bioavailability in cynomolgus monkey at 3 mg/kg, po; format: ADME, organism-based, Macaca fascicularis; conditions: in vivo

Row | SMILES | IC50 [5] [nM] | AUC(0-t) at 6 h [8] [ng·h/mL] | also measured
1 | C[C@H]1OC(=O)[C@@H]2C[C@@H]3COCC[C@H]3[C@H](/C=C/c3ccc(-c4ccccc4F)cn3)[C@H]12 | 25 | 1050 | half-life [1]: 8.6 h; AUC(0-t) [2]: 3700 ng·h/mL; bioavailability [3]: 71%; Activity [4]: Active; Tmax [6]: 1.7 h; inhibition in vivo at 1 mg/kg [7]: 55%; Cmax [9]: 610 ng/mL
2 | C[C@H]1OC(=O)[C@@H]2C[C@@H]3CS(=O)(=O)CC[C@H]3[C@H](/C=C/c3ccc(-c4cccc(C(F)(F)F)c4)cn3)[C@H]12 | 200 |  | 
3 | C[C@H]1OC(=O)[C@@H]2C[C@@H]3C[S+]([O-])CC[C@H]3[C@H](/C=C/c3ccc(-c4cccc(C(F)(F)F)c4)cn3)[C@H]12 (stereo in doubt) | 80 |  | 
4 | CCOC(=O)N1CCC[C@H]2[C@H](/C=C/c3ccc(-c4cccnc4)cn3)[C@@H]3[C@@H](C)OC(=O)[C@@H]3C[C@@H]21 |  |  | Activity [10]: inactive
5 | CCOC(=O)N1CCC[C@H]2[C@H](/C=C/c3ccc(-c4ccccc4F)cn3)[C@@H]3[C@@H](C)OC(=O)[C@@H]3C[C@@H]21 | 153 |  | 
6 | C[C@H]1OC(=O)[C@@H]2C[C@@H]3CN(C(=O)C4CC4)CC[C@H]3[C@H](/C=C/c3ccc(-c4ccccc4F)cn3)[C@H]12 | 8 | 6010 | inhibition in vivo at 3 mg/kg [16]: 45%; inhibition in vivo at 3 mg/kg [17]: 39%
7 | C[C@H]1OC(=O)[C@@H]2C[C@@H]3COCC[C@H]3[C@H](/C=C/c3ccc(-c4cccc(Cl)c4Cl)cn3)[C@H]12 | 21 |  | 
8 | C[C@H]1OC(=O)[C@@H]2C[C@@H]3COCC[C@H]3[C@H](/C=C/c3ccc(-c4cccc(F)c4)cn3)[C@H]12 | 26 | 850 | Activity [4]: Active; inhibition in vivo at 1 mg/kg [7]: 80%
9 | C[C@H]1OC(=O)[C@@H]2C[C@@H]3CN(S(C)(=O)=O)CC[C@H]3[C@H](/C=C/c3ccc(-c4cccc(F)c4)cn3)[C@H]12 | 15 | 5350 | inhibition in vivo at 3 mg/kg [16]: 54%; inhibition in vivo at 3 mg/kg [17]: 50%
10 | C[C@H]1OC(=O)[C@@H]2C[C@@H]3COCC[C@H]3[C@H](/C=C/c3ccc(-c4cccc(F)c4F)cn3)[C@H]12 | 26 | 1190 | 
11 | C[C@H]1OC(=O)[C@@H]2C[C@@H]3C[S+]([O-])CC[C@H]3[C@H](/C=C/c3ccc(-c4cccc(C(F)(F)F)c4)cn3)[C@H]12 (single isomer, unassigned; isomer 2) | 375 |  | 
12 | CCOC(=O)N1CCC[C@H]2[C@H](/C=C/c3ccc(-c4cccc(C#N)c4)cn3)[C@@H]3[C@@H](C)OC(=O)[C@@H]3C[C@@H]21 | 295 |  | 
13 | C[C@H]1OC(=O)[C@@H]2C[C@@H]3COCC[C@H]3[C@H](/C=C/c3ccc(-c4ccccc4Cl)cn3)[C@H]12 | 13 |  | 
14 | CCCS(=O)(=O)N1CC[C@@H]2[C@H](C[C@H]3C(=O)O[C@H](C)[C@H]3[C@H]2/C=C/c2ccc(-c3cccc(F)c3)cn2)C1 | 101 |  | 
15 | CCOC(=O)N1CCC[C@H]2[C@H](/C=C/c3ccc(-c4ccccc4C)cn3)[C@@H]3[C@@H](C)OC(=O)[C@@H]3C[C@@H]21 | 600 |  | 
16 | C[C@H]1OC(=O)[C@@H]2C[C@@H]3CN(C(=O)C4CC4)CC[C@H]3[C@H](/C=C/c3ccc(-c4cccc(F)c4)cn3)[C@H]12 | 15.5 | 4370 | inhibition in vivo at 3 mg/kg [16]: 100%; inhibition in vivo at 3 mg/kg [17]: 72%
17 | C[C@H]1OC(=O)[C@@H]2C[C@@H]3COCC[C@H]3[C@H](/C=C/c3ccc(-c4cccc(Cl)c4)cn3)[C@H]12 | 19 |  | 
18 | CCOC(=O)N1CCC[C@H]2[C@H](/C=C/c3ccc(-c4cccc(F)c4)cn3)[C@@H]3[C@@H](C)OC(=O)[C@@H]3C[C@@H]21 | 224 |  | 

Continued, in another order:

Row | IC50 [5] [nM] | AUC(0-t) at 6 h [8] [ng·h/mL] | SMILES | also measured
19 | 37.5 |  | C[C@H]1OC(=O)[C@@H]2C[C@@H]3CN(C(=O)C4CC4)CC[C@H]3[C@H](/C=C/c3ccc(-c4cccc(C(F)(F)F)c4)cn3)[C@H]12 | 
20 | 16.5 | 88 | COCCOC(=O)N1CC[C@@H]2[C@H](C[C@H]3C(=O)O[C@H](C)[C@H]3[C@H]2/C=C/c2ccc(-c3cccc(F)c3)cn2)C1 | 
21 | 762 |  | C[C@H]1OC(=O)[C@@H]2C[C@@H]3CN(C)CC[C@H]3[C@H](/C=C/c3ccc(-c4cccc(C(F)(F)F)c4)cn3)[C@H]12 | 
22 | 10.5 | 2220 | CCOC(=O)N1CC[C@@H]2[C@H](C[C@H]3C(=O)O[C@H](C)[C@H]3[C@H]2/C=C/c2ccc(-c3cccc(F)c3)cn2)C1 | Cmax [11]: 990 nM; Activity [12]: inactive; Ki [5]: 4.5 nM; Tmax [13]: 0.7 h; half-life [14]: 6.2 h; Activity [15]: inactive; inhibition in vivo at 3 mg/kg [16]: 100%; inhibition in vivo at 3 mg/kg [17]: 70%; bioavailability [18]: 62%
23 | 33.5 |  | CCOC(=O)N1CC[C@@H]2[C@H](C[C@H]3C(=O)O[C@H](C)[C@H]3[C@H]2/C=C/c2ccc(-c3ccccn3)cn2)C1 | inhibition in vivo at 3 mg/kg [16]: 67%; inhibition in vivo at 3 mg/kg [17]: 29%
24 | 1100 |  | C[C@H]1OC(=O)[C@@H]2C[C@@H]3CN(C(N)=O)CC[C@H]3[C@H](/C=C/c3ccc(-c4cccc(F)c4)cn3)[C@H]12 | 
25 | 600 |  | C[C@H]1OC(=O)[C@@H]2C[C@@H]3CNCC[C@H]3[C@H](/C=C/c3ccc(-c4cccc(C(F)(F)F)c4)cn3)[C@H]12 | 
26 | 8 | 3780 | CCOC(=O)N1CC[C@@H]2[C@H](C[C@H]3C(=O)O[C@H](C)[C@H]3[C@H]2/C=C/c2ccc(-c3ccccc3F)cn2)C1 | inhibition in vivo at 3 mg/kg [16]: 55%; inhibition in vivo at 3 mg/kg [17]: 55%
27 | 113 |  | CC(C)C(=O)N1CC[C@@H]2[C@H](C[C@H]3C(=O)O[C@H](C)[C@H]3[C@H]2/C=C/c2ccc(-c3cccc(C(F)(F)F)c3)cn2)C1 | 
28 | 22 |  | C[C@H]1OC(=O)[C@@H]2C[C@@H]3CSCC[C@H]3[C@H](/C=C/c3ccc(-c4cccc(C(F)(F)F)c4)cn3)[C@H]12 | 
29 | 25 |  | C[C@H]1OC(=O)[C@@H]2C[C@@H]3CN(C(=O)OCc4ccccc4)CC[C@H]3[C@H](/C=C/c3ccc(-c4cccc(C(F)(F)F)c4)cn3)[C@H]12 | 
30 | 11 |  | CCOC(=O)N1CC[C@@H]2[C@H](C[C@H]3C(=O)O[C@H](C)[C@H]3[C@H]2/C=C/c2ccc(-c3cccc(C(F)(F)F)c3)cn2)C1 | 
31 | 18.5 | 2050 | CCNC(=O)N1CC[C@@H]2[C@H](C[C@H]3C(=O)O[C@H](C)[C@H]3[C@H]2/C=C/c2ccc(-c3cccc(F)c3)cn2)C1 | inhibition in vivo at 3 mg/kg [16]: 47%; inhibition in vivo at 3 mg/kg [17]: 34%
32 | 550 |  | CC(=O)N1CC[C@@H]2[C@H](C[C@H]3C(=O)O[C@H](C)[C@H]3[C@H]2/C=C/c2ccc(-c3cccc(C(F)(F)F)c3)cn2)C1 | 
33 | 17 | 545 | C[C@H]1OC(=O)[C@@H]2C[C@@H]3COCC[C@H]3[C@H](/C=C/c3ccc(-c4cccc(C(F)(F)F)c4)cn3)[C@H]12 | 
